Assay results reported in ChEMBL document CHEMBL3797027, “Potent anti-proliferative actions of a non-diuretic glucosamine derivative of ethacrynic acid” (Bioorg Med Chem Lett, 2016).
Calls of active or inactive are those of the source. The rule behind the calls is not given here.

Legend:
NCI-H1299 [1] = assay: Induction of ROS generation in human H1299 cells at 20 and 40 uM incubated for 3 hrs by DCFDA staining based fluorescence microscopy; type: functional, cell-based
Outline: (§1)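 After 3 h exposure at different concentrations, DCFH-DA fluorescence was imaged by fluorescence microscopy. H2O2 (25 µM) served as positive control. In some wells, cells were pretreated with 3 mM N-acetylcysteine before compound addition.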

MDA-MB-231 [2] = assay: Induction of ROS generation in human MDA-MB-231 cells at 20 and 40 uM incubated for 3 hrs after pre-incubation with 3 mM NAC for 1 hr by DCFDA staining based fluorescence microscopy; type: functional, cell-based; outline: as §1
NCI-H1299 [3] = assay: Increase in p21 (waf1/cip1) protein expression in p53 deficient human H1299 cells at 10 to 40 uM by Western blot method; type: functional, cell-based
Outline: (§2)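 H1299 (p53-null), HCT116 (p53 wild type) and MDA-MB-231 (p53 mutant) cells were treated, then lysates were immunoblotted for p53, p21, PUMA and PARP. β-Actin served as loading control.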

HCT-116 [4] = assay: Increase in PUMA protein expression in wild type p53 expressing human HCT116 cells at 10 to 40 uM by Western blot method; type: functional, cell-based; outline: as §2
HCT-116 [5] = assay: Increase in cleaved PARP protein expression in wild type p53 expressing human HCT116 cells at 10 to 40 uM by Western blot method; type: functional, cell-based; outline: as §2
MDA-MB-231 [6] = assay: Increase in p21 (waf1/cip1) protein expression in p53 mutant expressing human MDA-MB-231 cells at 10 to 40 uM by Western blot method; type: functional, cell-based; outline: as §2
MDA-MB-231 [7] = assay: Increase in p21'cip1 protein expression in p53 mutant expressing human MDA-MB-231 cells at 10 to 40 uM by Western blot method; type: functional, cell-based; outline: as §2
MDA-MB-231 [8] = assay: Increase in PUMA protein expression in p53 mutant expressing human MDA-MB-231 cells at 10 to 40 uM by Western blot method; type: functional, cell-based; outline: as §2
MDA-MB-231 [9] = assay: Increase in cleaved PARP protein expression in p53 mutant expressing human MDA-MB-231 cells at 10 to 40 uM by Western blot method; type: functional, cell-based; outline: as §2
NCI-H1299 [10] = assay: Induction of cell cycle arrest in p53 deficient human H1299 cells assessed as accumulation at G2/M phase incubated for 24 hrs by propidium iodide staining based flow cytometry; type: functional
Mus musculus [11] = assay: Toxicity in mouse assessed as induction of tremors at 120 mg/kg/week for 2 weeks; type: organism-based; conditions: in vivo, 336 h
Mus musculus [12] = assay: Toxicity in mouse assessed as induction of lethargy at 120 mg/kg/week for 2 weeks; type: organism-based; conditions: in vivo, 336 h
Mus musculus [13] = assay: Toxicity in mouse assessed as induction of paralysis at 120 mg/kg/week for 2 weeks; type: organism-based; conditions: in vivo, 336 h
Mus musculus [14] = assay: Toxicity in mouse assessed as induction of diarrhea at 120 mg/kg/week for 2 weeks; type: organism-based; conditions: in vivo, 336 h
Mus musculus [15] = assay: Toxic diuretic effect in 12 hrs fasted CD1 mouse assessed as increase in urine output at 10 mg/kg, ip measured 6 to 24 hrs post dose relative to untreated control; type: toxicity, organism-based; conditions: in vivo
Outline: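 Female CD-1 mice fasted 12 h, then given compound IP at 10 mg/kg in PEG/EtOH/H2O (54:14:32). Vehicle control group included. Mice were housed singly in metabolic cages with free access to water. Voided urine was collected in graduated tubes under the cages over 0–6 h and 6–24 h after injection.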

[16] = Cytotoxic activity against human H1299 cells assessed as inhibition of cell proliferation incubated for 72 hrs by MTT assay; type: functional, cell-based; conditions: NCI-H1299, 72 h
Outline: (§3)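 MTT cell survival assay. IC50 is the concentration that inhibits tumour cell proliferation by 50%, read from cell survival curves. Values are given as mean ± SD of three independent experiments.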

[17] = Cytotoxic activity against human GBM10 cells assessed as inhibition of cell proliferation incubated for 72 hrs by MTT assay; type: functional, cell-based; conditions: GBM10, 72 h; outline: as §3
[18] = Cytotoxic activity against human SKBR3 cells assessed as inhibition of cell proliferation incubated for 72 hrs by MTT assay; type: functional, cell-based; conditions: SK-BR-3, 72 h; outline: as §3
[19] = Cytotoxic activity against human HCT116 cells assessed as inhibition of cell proliferation incubated for 72 hrs by MTT assay; type: functional, cell-based; conditions: HCT-116, 72 h; outline: as §3
[20] = Potency index, ratio of IC50 for ethacrynic acid to IC50 for test compound for cytotoxic activity against human SKBR3 cells assessed as inhibition of cell proliferation incubated for 72 hrs by MTT assay; type: functional, SK-BR-3
MDA-MB-231 [21] = assay: Potency index, ratio of IC50 for ethacrynic acid to IC50 for test compound for cytotoxic activity against human MDA-MB-231 cells assessed as inhibition of cell proliferation incubated for 72 hrs by MTT assay; type: functional
MCF7 = assay: Potency index, ratio of IC50 for ethacrynic acid to IC50 for test compound for cytotoxic activity against human MCF7 cells assessed as inhibition of cell proliferation incubated for 72 hrs by MTT assay; type: functional
HT-29 = assay: Potency index, ratio of IC50 for ethacrynic acid to IC50 for test compound for cytotoxic activity against human HT-29 cells assessed as inhibition of cell proliferation incubated for 72 hrs by MTT assay; type: functional
Outline: (§4)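 Index is the reference IC50 divided by the test IC50. Both IC50s were taken from MTT cell survival curves, each as mean ± SD of three independent experiments.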

[22] = Potency index, ratio of IC50 for ethacrynic acid to IC50 for test compound for cytotoxic activity against human HCT116 cells assessed as inhibition of cell proliferation incubated for 72 hrs by MTT assay; type: functional, HCT-116; outline: as §4
HCT-116 [23] = assay: Reduction in cellular total thiol levels in human HCT116 cells at 40 uM incubated for 3 hrs by Ellman's reagent based assay; type: functional
Outline: (§5)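 Cells exposed to 0–40 µM compound for 3 h, then trypsinized. Total thiols in cell extracts were quantified with Ellman's reagent.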

MDA-MB-231 [24] = assay: Reduction in cellular total thiol levels in human MDA-MB-231 cells at 40 uM incubated for 3 hrs by Ellman's reagent based assay; type: functional; outline: as §5
NCI-H1299 [25] = assay: Reduction in cellular total thiol levels in human H1299 cells at 40 uM incubated for 3 hrs by Ellman's reagent based assay; type: functional; outline: as §5
HCT-116 [26] = assay: Reduction in cellular total thiol levels in human HCT116 cells incubated for 3 hrs by Ellman's reagent based assay; type: functional, cell-based; outline: as §5
NCI-H1299 [27] = assay: Induction of ROS generation in human H1299 cells at 20 and 40 uM incubated for 3 hrs by DCFDA staining based flow cytometry; type: functional, cell-based
Outline: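 Cells were exposed for 3 h to compound, or to 25 µM H2O2 as positive control. Where indicated, 3 mM N-acetylcysteine was given 1 h before treatment. Pellets were stained with DCF-DA for 30 min, and intracellular ROS was read as fluorescence shift by flow cytometry against untreated controls.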

[28] = target: Glutathione S-transferase P (Homo sapiens) (UniProt P09211); assay: Inhibition of GSTP1 in human H1299 cells assessed as reduction in GST-pi activity pre-incubated for 3 hrs followed by chlorodinitrobenzene and reduced glutathione addition by photometric assay
Glutathione S-transferase P (Homo sapiens), sequence (P09211 2-210 limits assumed): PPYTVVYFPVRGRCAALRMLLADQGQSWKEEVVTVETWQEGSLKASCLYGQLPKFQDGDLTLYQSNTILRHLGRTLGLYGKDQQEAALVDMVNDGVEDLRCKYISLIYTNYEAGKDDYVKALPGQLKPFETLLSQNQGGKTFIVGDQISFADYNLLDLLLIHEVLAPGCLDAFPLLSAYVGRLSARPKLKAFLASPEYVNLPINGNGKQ

[29] = target: Glutathione S-transferase P (Homo sapiens) (UniProt P09211); assay: Inhibition of GSTP1 in human HCT116 cells assessed as reduction in GST-pi activity pre-incubated for 3 hrs followed by chlorodinitrobenzene and reduced glutathione addition by photometric assay; conditions: HCT-116

In the case of C=C(CC)C(=O)c1ccc(OCC(=O)N[C@@H]2[C@@H](O)[C@H](O)[C@@H](CO)O[C@H]2O)c(Cl)c1Cl, the Activity (NCI-H1299 [1]) is reported as “Active”, the Activity (MDA-MB-231 [2]) is reported as “inactive” and the Activity (NCI-H1299 [3]) is reported as “Active”. The Activity (HCT-116 [4]) was “Active”, the Activity (HCT-116 [5]) was “Active” and the Activity (MDA-MB-231 [6]) was “Active”. The Activity (MDA-MB-231 [7]) was “Active”, the Activity (MDA-MB-231 [8]) was “Active” and the Activity (MDA-MB-231 [9]) was “Active”. The Activity (NCI-H1299 [10]) was “Dose-dependent effect”, the Activity (Mus musculus [11]) was “Non-toxic” and the Activity (Mus musculus [12]) was “Non-toxic”. For the same compound, the Activity (Mus musculus [13]) was “Non-toxic”, the Activity (Mus musculus [14]) was “Non-toxic” and the Activity (Mus musculus [15]) was “Non-toxic”. It also gave an IC50 [16] of 11.5 µM, an IC50 [17] of 15.2 µM and an IC50 [18] of 16.1 µM. For the same compound, the IC50 [19] was 10.3 µM, the “Ratio IC50” value [20] was 3 and the “Ratio IC50” value (MDA-MB-231 [21]) was 3. The “Ratio IC50” value (MCF7) was 3, the “Ratio IC50” value (HT-29) was 3 and the “Ratio IC50” value [22] was 3. The Imax (HCT-116 [23]) was 58%, the Imax (MDA-MB-231 [24]) was 58% and the Imax (NCI-H1299 [25]) was 58%. For the same compound, the Activity (HCT-116 [26]) was “Dose-dependent effect”, the Activity (NCI-H1299 [27]) was “Active” and the Activity [28] was “Dose-dependent effect”. For the same compound, the Activity [29] was “Dose-dependent effect”.
